Here are results for 11 compounds from ChEMBL document CHEMBL3865828, “Total synthesis of 8-(6″-umbelliferyl)-apigenin and its analogs as anti-diabetic reagents” (2016).

Calls of active or inactive are those of the source. The rule behind the calls is not given here.

Common to all, as to type: functional
Test [1] concerns 3T3-L1. Nature of the test: Increase in glucose uptake in serum-starved mouse 3T3L1 adipocytes at 10 uM pretreated followed by glucose addition measured under basal condition by glucose oxidase peroxidase method. Summed up: (§1)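 3T3-L1 adipocytes, used 8–10 days after differentiation (IBMX/dexamethasone/insulin for 48 h, then insulin for 2 days), were incubated with agents in KRH buffer. Glucose in KRH was measured at 0 h and 4 h by glucose oxidase–peroxidase kit, and the difference was taken as consumed glucose. Metformin was the positive control. Data are mean ± SEM of independent experiments.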

For test [2], the system named is 3T3-L1. Briefly: Increase in 2-NBDG uptake in serum-starved mouse 3T3L1 adipocytes at 10 uM measured under basal condition by inverted fluorescence microscopy. Summed up: (§2)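 Adipocytes from 3T3-L1 cells, differentiated 2 days post-confluence in DMEM with 0.5 mM IBMX, dexamethasone and insulin for 48 h, then 2 days in DMEM (10% FBS) with insulin alone. Used 8–10 days after differentiation start. After 1-h serum starvation, cells got agents in KRH for 0.5 h, then […] 2-NBDG for 1 h. They were washed 3× with KRH and imaged by inverted fluorescence microscopy. Metformin was the control.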

Test [3] has as its system 3T3-L1. Briefly: Increase in glucose uptake in serum-starved mouse 3T3L1 adipocytes at 1 mmol/L pretreated followed by glucose addition measured under basal condition by glucose oxidase peroxidase method. Summed up: as §1
In test [4] the test system is 3T3-L1. Nature of the test: Increase in 2-NBDG uptake in serum-starved mouse 3T3L1 adipocytes at 1 mM measured under basal condition by inverted fluorescence microscopy. Summed up: as §2

Turning to `O=c1ccc2cc(-c3c(O)cc(O)c4c(=O)cc(-c5ccccc5)oc34)c(O)cc2o1`, the result in test [1] was Active.

In the case of `COc1cc2oc(=O)ccc2cc1-c1c(O)cc(O)c2c(=O)c(O)c(-c3ccc(O)c(O)c3)oc12`, the outcome in test [2] and in test [1] was Active.

`O=c1c(O)c(-c2ccc(O)c(O)c2)oc2cc(O)cc(O)c12`: the result in test [1] was Active.

For the compound `O=c1ccc2cc(-c3c(O)cc(O)c4c(=O)cc(-c5ccc(O)cc5)oc34)c(O)cc2o1`, the result in test [2] was Active. Besides, the Activity in test [1] is recorded as 48%.

`O=c1cc(-c2ccccc2)oc2cc(O)cc(O)c12`: the outcome in test [1] was Active.

Take `COc1cc2oc(=O)ccc2cc1-c1c(O)cc(O)c2c(=O)cc(-c3ccc(O)cc3)oc12`: the result in test [2] was Active. In addition, the Activity in test [1] is recorded as 57%.

Regarding `COc1cc2oc(=O)ccc2cc1-c1c(O)cc(O)c2c(=O)cc(-c3ccccc3)oc12`, in test [1], the result was Active.

In the case of `O=c1cc(-c2ccc(O)c(O)c2)oc2cc(O)cc(O)c12`, the outcome in test [1] was Active.

Turning to `O=c1cc(-c2ccc(O)cc2)oc2cc(O)cc(O)c12`, the result in test [1] was Active.

Take `CN(C)C(=N)NC(=N)N`: the outcome in test [3] and in test [4] was Active.

With `COc1cc2oc(=O)ccc2cc1-c1c(O)cc(O)c2c(=O)cc(-c3ccc(O)c(O)c3)oc12`, the result in test [2] and in test [1] was Active.
